# Assay results reported in ChEMBL document CHEMBL1800050, “A new class of phenazines with activity against a chloroquine resistant Plasmodium falciparum strain and antimicrobial activity” (J Med Chem, 2011).
# Calls of active or inactive are those of the source. The rule behind the calls is not given here.
# How the values were obtained:
# Plasmodium falciparum [1] = test: Antimalarial activity against chloroquine-sensitive Plasmodium falciparum NF54 infected in human erythrocytes assessed as inhibition of parasite growth at 2.5 to 10 uM after 72 hrs by Geimsa staining based light microscopic analysis; assay type: functional, organism-based
# Plasmodium falciparum [2] = test: Antimalarial activity against chloroquine-sensitive Plasmodium falciparum NF54 infected in human erythrocytes assessed as reduction of parasitemia level at 10 uM after 1 day by Geimsa staining based light microscopic analysis (reference value: 0.97 +/- 0.1%); assay type: functional; design: scale not given: the % may be the effect or the level left
# Plasmodium falciparum [3] = test: Antimalarial activity against chloroquine-sensitive Plasmodium falciparum NF54 infected in human erythrocytes assessed as reduction of parasitemia level at 10 uM after 2 days by Geimsa staining based light microscopic analysis (reference value: 1.21 +/- 0.12%); assay type: functional; design: scale not given: the % may be the effect or the level left
# Plasmodium falciparum [4] = test: Antimalarial activity against chloroquine-sensitive Plasmodium falciparum NF54 infected in human erythrocytes assessed as reduction of parasitemia level at 10 uM after 3 days by Geimsa staining based light microscopic analysis (reference value: 2.55 +/- 0.21%); assay type: functional; design: scale not given: the % may be the effect or the level left
# Plasmodium falciparum [5] = test: Antimalarial activity against chloroquine-sensitive Plasmodium falciparum NF54 infected in human erythrocytes assessed as reduction of parasitemia level at 10 uM after 4 days by Geimsa staining based light microscopic analysis (reference value: 2.73 +/- 0.16%); assay type: functional; design: scale not given: the % may be the effect or the level left
# Plasmodium falciparum [6] = test: Antimalarial activity against chloroquine-sensitive Plasmodium falciparum NF54 infected in human erythrocytes assessed as inhibition of parasite growth after 72 hrs by Geimsa staining based light microscopic analysis; assay type: functional, organism-based; settings: NF54, 72 h
# Plasmodium berghei [7] = test: Antimalarial activity against […] Plasmodium berghei ANKA infected in C57BL/6 mouse assessed as clearance of parasite from blood of mouse at 150 mg/kg, ip administered 3 to 9 days post infection measured on day 5 to 7 by Geimsa staining based microscopic analysis; assay type: functional, organism-based; design: dose 150 mg/kg
# Method in brief: (§1)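 Infected C57BL/6 mice were followed over time for blood parasitemia and for survival, with a chloroquine-treated group as reference. Death from cerebral malaria and later death from anemia were recorded separately.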
# Plasmodium falciparum [8] = test: Antimalarial activity against chloroquine-sensitive Plasmodium falciparum NF54 infected in human erythrocytes assessed as reduction of parasitemia level at 0.032 uM after 1 day by Geimsa staining based light microscopic analysis (reference value: 0.97 +/- 0.1%); assay type: functional; design: scale not given: the % may be the effect or the level left
# Plasmodium falciparum [9] = test: Antimalarial activity against chloroquine-sensitive Plasmodium falciparum NF54 infected in human erythrocytes assessed as reduction of parasitemia level at 0.032 uM after 2 days by Geimsa staining based light microscopic analysis (reference value: 1.21 +/- 0.12%); assay type: functional; design: scale not given: the % may be the effect or the level left
# Plasmodium falciparum [10] = test: Antimalarial activity against chloroquine-sensitive Plasmodium falciparum NF54 infected in human erythrocytes assessed as reduction of parasitemia level at 0.032 uM after 3 days by Geimsa staining based light microscopic analysis (reference value: 2.55 +/- 0.21%); assay type: functional; design: scale not given: the % may be the effect or the level left
# Plasmodium falciparum [11] = test: Antimalarial activity against chloroquine-sensitive Plasmodium falciparum NF54 infected in human erythrocytes assessed as reduction of parasitemia level at 0.032 uM after 4 days by Geimsa staining based light microscopic analysis (reference value: 2.73 +/- 0.16%); assay type: functional; design: scale not given: the % may be the effect or the level left
# Plasmodium berghei [12] = test: Antimalarial activity against […] Plasmodium berghei ANKA infected in C57BL/6 mouse assessed as clearance of parasite from blood of mouse at 25 mg/kg, ip administered 3 to 9 days post infection by Geimsa staining based microscopic analysis; assay type: functional, organism-based; design: dose 25 mg/kg; method in brief: as §1
# Plasmodium falciparum [13] = test: Antimalarial activity against chloroquine-sensitive Plasmodium falciparum NF54 infected in human erythrocytes assessed as reduction of parasitemia level at 3 uM after 1 day by Geimsa staining based light microscopic analysis (reference value: 0.97 +/- 0.1%); assay type: functional; design: scale not given: the % may be the effect or the level left
# Plasmodium falciparum [14] = test: Antimalarial activity against chloroquine-sensitive Plasmodium falciparum NF54 infected in human erythrocytes assessed as reduction of parasitemia level at 3 uM after 2 days by Geimsa staining based light microscopic analysis (reference value: 1.21 +/- 0.12%); assay type: functional; design: scale not given: the % may be the effect or the level left
# Plasmodium falciparum [15] = test: Antimalarial activity against chloroquine-sensitive Plasmodium falciparum NF54 infected in human erythrocytes assessed as reduction of parasitemia level at 3 uM after 3 days by Geimsa staining based light microscopic analysis (reference value: 2.55 +/- 0.21%); assay type: functional; design: scale not given: the % may be the effect or the level left
# Plasmodium falciparum [16] = test: Antimalarial activity against chloroquine-sensitive Plasmodium falciparum NF54 infected in human erythrocytes assessed as reduction of parasitemia level at 3 uM after 4 days by Geimsa staining based light microscopic analysis (reference value: 2.73 +/- 0.16%); assay type: functional; design: scale not given: the % may be the effect or the level left
# Plasmodium falciparum [17] = test: Antimalarial activity against chloroquine-sensitive Plasmodium falciparum NF54 infected in human erythrocytes assessed as reduction of parasitemia level at 20 uM after 1 day by Geimsa staining based light microscopic analysis (reference value: 0.97 +/- 0.1%); assay type: functional; design: scale not given: the % may be the effect or the level left
# Plasmodium falciparum [18] = test: Antimalarial activity against chloroquine-sensitive Plasmodium falciparum NF54 infected in human erythrocytes assessed as reduction of parasitemia level at 20 uM after 2 days by Geimsa staining based light microscopic analysis (reference value: 1.21 +/- 0.12%); assay type: functional; design: scale not given: the % may be the effect or the level left
# Plasmodium falciparum [19] = test: Antimalarial activity against chloroquine-sensitive Plasmodium falciparum NF54 infected in human erythrocytes assessed as reduction of parasitemia level at 20 uM after 3 days by Geimsa staining based light microscopic analysis (reference value: 2.55 +/- 0.21%); assay type: functional; design: scale not given: the % may be the effect or the level left
# Plasmodium falciparum [20] = test: Antimalarial activity against chloroquine-sensitive Plasmodium falciparum NF54 infected in human erythrocytes assessed as reduction of parasitemia level at 20 uM after 4 days by Geimsa staining based light microscopic analysis (reference value: 2.73 +/- 0.16%); assay type: functional; design: scale not given: the % may be the effect or the level left
# Plasmodium berghei [21] = test: Antimalarial activity against […] Plasmodium berghei ANKA infected in C57BL/6 mouse assessed as protection against cerebral malaria at 100 mg/kg, ip administered 3 to 9 days post infection by Geimsa staining based microscopic analysis; assay type: functional, organism-based; design: dose 100 mg/kg; method in brief: as §1
# Plasmodium berghei [22] = test: Antimalarial activity against […] Plasmodium berghei ANKA infected in C57BL/6 mouse assessed as clearance of parasite from blood of mouse at 100 mg/kg, ip administered 3 to 9 days post infection by Geimsa staining based microscopic analysis; assay type: functional, organism-based; design: dose 100 mg/kg; method in brief: as §1
# Mus musculus [23] = test: Toxicity in […] Plasmodium berghei ANKA infected C57BL/6 mouse assessed as mortality with anemia at 100 mg/kg, ip administered 3 to 9 days post infection measured on day 10; assay type: organism-based; design: dose 100 mg/kg, route intraperitoneal; settings: in vivo; method in brief: as §1
# Plasmodium berghei [24] = test: Antimalarial activity against […] Plasmodium berghei ANKA infected in C57BL/6 mouse assessed as protection against cerebral malaria at 80 mg/kg, ip administered 3 to 9 days post infection by Geimsa staining based microscopic analysis; assay type: functional, organism-based; design: dose 80 mg/kg; method in brief: as §1
# Plasmodium berghei [25] = test: Antimalarial activity against […] Plasmodium berghei ANKA infected in C57BL/6 mouse assessed as clearance of parasite from blood of mouse at 80 mg/kg, ip administered 3 to 9 days post infection by Geimsa staining based microscopic analysis; assay type: functional, organism-based; design: dose 80 mg/kg; method in brief: as §1
# Mus musculus [26] = test: Toxicity in […] Plasmodium berghei ANKA infected C57BL/6 mouse assessed as mortality with anemia at 80 mg/kg, ip administered 3 to 9 days post infection measured on day 10; assay type: organism-based; design: dose 80 mg/kg, route intraperitoneal; settings: in vivo; method in brief: as §1
smiles,measurement,setting,value
Oc1ccc2ccccc2c1-c1cc2nc3c(O)nc(S)nc3nc2c2ccccc12,inhibition,Plasmodium falciparum [1],inactive
O=C(O)c1cnc2cc(-c3c(O)ccc4ccccc34)c3ccccc3c2n1,inhibition,Plasmodium falciparum [1],inactive
O/N=C1/C=C(c2c(O)ccc3ccccc23)c2ccccc2/C1=N/O,Activity,Plasmodium falciparum [2],0.94%
same,Activity,Plasmodium falciparum [3],0.2%
same,Activity,Plasmodium falciparum [4],0.04%
same,Activity,Plasmodium falciparum [5],0%
same,IC50,Plasmodium falciparum [6],3.73 µM
Oc1ccc2cc(Br)ccc2c1-c1cc2nc3ccccc3nc2c2ccc(Br)cc12,Activity,Plasmodium falciparum [2],0.14%
same,Activity,Plasmodium falciparum [3],0.01%
same,Activity,Plasmodium falciparum [4],0%
same,Activity,Plasmodium falciparum [5],0%
same,IC50,Plasmodium falciparum [6],0.64 µM
same,Activity,Plasmodium berghei [7],Active
Oc1ccc2ccccc2c1-c1cc2c(c3ccccc13)=NC1(CCCCC1)N=2,inhibition,Plasmodium falciparum [1],inactive
Nc1nnc2cc(-c3c(O)ccc4ccccc34)c3ccccc3c2n1,inhibition,Plasmodium falciparum [1],inactive
CCN(CC)CCCC(C)Nc1ccnc2cc(Cl)ccc12 (stereo not drawn) [CHLOROQUINE],Activity,Plasmodium falciparum [8],0.06%
same,Activity,Plasmodium falciparum [9],0%
same,Activity,Plasmodium falciparum [10],0%
same,Activity,Plasmodium falciparum [11],0%
same,Activity,Plasmodium berghei [12],inactive
Oc1c(-c2cc3nc4ccccc4nc3c3ccccc23)ccc2ccccc12,Activity,Plasmodium falciparum [13],0.27%
same,Activity,Plasmodium falciparum [14],0.11%
same,Activity,Plasmodium falciparum [15],0.02%
same,Activity,Plasmodium falciparum [16],0%
same,IC50,Plasmodium falciparum [6],0.88 µM
Oc1c(-c2cc3nc4ncccc4nc3c3ccccc23)ccc2ccccc12,inhibition,Plasmodium falciparum [1],inactive
Oc1ccc2ccccc2c1-c1cc2nc3ncccc3nc2c2ccccc12,Activity,Plasmodium falciparum [17],0.04%
same,Activity,Plasmodium falciparum [18],0%
same,Activity,Plasmodium falciparum [19],0%
same,Activity,Plasmodium falciparum [20],0%
same,IC50,Plasmodium falciparum [6],5.23 µM
same,Activity,Plasmodium berghei [21],Active
same,Activity,Plasmodium berghei [22],inactive
same,Activity,Mus musculus [23],Toxic
Oc1ccc2ccccc2c1-c1cc2nc3cc(Cl)c(Cl)cc3nc2c2ccccc12,Activity,Plasmodium falciparum [17],0.14%
same,Activity,Plasmodium falciparum [18],0.01%
same,Activity,Plasmodium falciparum [19],0%
same,Activity,Plasmodium falciparum [20],0%
same,IC50,Plasmodium falciparum [6],5.05 µM
same,Activity,Plasmodium berghei [21],Active
same,Activity,Plasmodium berghei [22],inactive
same,Activity,Mus musculus [23],Toxic
O=C1C=C(c2ccc3ccccc3c2O)c2ccccc2C1=O,inhibition,Plasmodium falciparum [1],inactive
Oc1c(-c2cc3nc4cc(Cl)c(Cl)cc4nc3c3ccccc23)ccc2ccccc12,Activity,Plasmodium falciparum [13],0.17%
same,Activity,Plasmodium falciparum [14],0.15%
same,Activity,Plasmodium falciparum [15],0%
same,Activity,Plasmodium falciparum [16],0%
same,IC50,Plasmodium falciparum [6],0.51 µM
Oc1c(-c2cc3nc4c(O)nc(S)nc4nc3c3ccccc23)ccc2ccccc12,inhibition,Plasmodium falciparum [1],inactive
Oc1ccc2ccccc2c1-c1cc2nc3ccccc3nc2c2ccccc12,Activity,Plasmodium falciparum [17],0.23%
same,Activity,Plasmodium falciparum [18],0.07%
same,Activity,Plasmodium falciparum [19],0.02%
same,Activity,Plasmodium falciparum [20],0%
same,IC50,Plasmodium falciparum [6],4.11 µM
same,Activity,Plasmodium berghei [24],Active
same,Activity,Plasmodium berghei [25],inactive
same,Activity,Mus musculus [26],Toxic
O=C(O)c1cnc2cc(-c3ccc4ccccc4c3O)c3ccccc3c2n1,inhibition,Plasmodium falciparum [1],inactive
